Experiments:
Format in all cases: functional, Artery
[1] = tested on: Rattus norvegicus; assay: The compound was tested for the maximum fall in systolic blood pressure 1-6 hr of 1.0 mg/kg oral dose administration in rats
How it was run: (§1)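 Conscious spontaneously hypertensive rats of Japanese (Okamoto) strain, 14-24 weeks old, hypertensive if systolic pressure >180 mmHg; groups of six per dose level unless indicated. Oral gavage via esophageal needle as solution or suspension in 1% w/v methylcellulose. Tail-cuff systolic pressure (each value mean of ≥6 recordings) taken predose and at intervals up to 6 h postdose.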

[2] = tested on: Rattus norvegicus; assay: The compound was tested for the maximum fall in systolic blood pressure 1-6 hr of 3.0 mg/kg oral dose administration in rats; how it was run: as §1
[3] = tested on: Rattus norvegicus; assay: The compound was tested for the maximum fall in systolic blood pressure 1-6 hr of 10 mg/kg oral dose administration in rats; how it was run: as §1
[4] = tested on: Rattus norvegicus; assay: The compound was tested for the maximum fall in systolic blood pressure 1-6 hr of 10.0 mg/kg oral dose administration in rats; how it was run: as §1
[5] = tested on: Rattus norvegicus; assay: The compound was tested for the maximum fall in systolic blood pressure 1-6 hr of 0.3 mg/kg oral dose administration in rats; how it was run: as §1
[6] = tested on: Rattus norvegicus; assay: The compound was tested for the maximum fall in systolic blood pressure 1-6 hr of 0.1 mg/kg oral dose administration in rats; how it was run: as §1
[7] = tested on: Rattus norvegicus; assay: The compound was tested for the maximum fall in systolic blood pressure 1-6 hr of 3 mg/kg oral dose administration in rats; how it was run: as §1

## CC1(C)C=C(N2CCCC2=O)c2cc(C#N)ccc2C1
[1]
  Max fall in blood pressure: 23%
[2]
  Max fall in blood pressure: 50%

## CC1(C)Nc2ccc(Br)cc2C(N2CCCC2=O)C1O (centres undefined)
[3]
  Max fall in blood pressure: 6%

## CNC(=O)NC1c2cc(C#N)ccc2CC(C)(C)C1O (centres undefined)
[2]
  Max fall in blood pressure: 23%
[4]
  Max fall in blood pressure: 52%

## CC1(C)C=C(N2CCCC2=O)c2cc(C#N)ccc2N1
[1]
  Max fall in blood pressure: 10%
[2]
  Max fall in blood pressure: 29%
[4]
  Max fall in blood pressure: 49%

## CNC(=O)NC1c2cc(C#N)ccc2OC(C)(C)[C@H]1O (some centres undefined)
[1]
  Max fall in blood pressure: 61%
[5]
  Max fall in blood pressure: 31%

## CC1(C)Cc2ccc(C#N)cc2C(NC(=O)c2ccccc2)C1O (centres undefined)
[2]
  Max fall in blood pressure: 16%
[4]
  Max fall in blood pressure: 44%

## CC1(C)Nc2ccc(C#N)cc2C(N2CCCC2=O)C1O (centres undefined)
[2]
  Max fall in blood pressure: 26%
[4]
  Max fall in blood pressure: 39%
[3]
  Max fall in blood pressure: 9%

## CC1(C)Oc2ccc(Cl)cc2C(N2CCCC2=O)C1O (centres undefined)
[3]
  Max fall in blood pressure: 37%

## CC1(C)Cc2ccc(C#N)cc2C(N2CCCC2=O)C1O (centres undefined)
[2]
  Max fall in blood pressure: 29%
[4]
  Max fall in blood pressure: 32%

## CN(C)C(=O)CC1c2cc(C#N)ccc2OC(C)(C)C1O (centres undefined)
[1]
  Max fall in blood pressure: 28%
[2]
  Max fall in blood pressure: 51%

## CC1(C)Oc2ccc(C#N)cc2C(NC(=O)c2ccccc2)C1O (centres undefined)
[5]
  Max fall in blood pressure: 16%
[4]
  Max fall in blood pressure: 41%

## CC1(C)Oc2ccc(C#N)cc2C(N2CCCC2=O)C1O (centres undefined) [CROMAKALIM]
[1]
  Max fall in blood pressure: 47%
[5]
  Max fall in blood pressure: 39%

## CC(=O)NC1c2cc(C#N)ccc2OC(C)(C)C1O (centres undefined)
[6]
  Max fall in blood pressure: 18%
[1]
  Max fall in blood pressure: 67%
[2]
  Max fall in blood pressure: 47%

## CC(=O)CC1c2cc(C#N)ccc2OC(C)(C)C1O (centres undefined)
[1]
  Max fall in blood pressure: 5%
[4]
  Max fall in blood pressure: 30%

## CNC(=O)CC1c2cc(C#N)ccc2OC(C)(C)C1O (centres undefined)
[2]
  Max fall in blood pressure: 9%

## CC1(C)C=C(N2CCCC2=O)c2cc(Br)ccc2N1
[3]
  Max fall in blood pressure: 4%

## CC(=O)NC1c2cc(C#N)ccc2CC(C)(C)C1O (centres undefined)
[1]
  Max fall in blood pressure: 22%
[2]
  Max fall in blood pressure: 34%

## CC1(C)C=C(N2CCCC2=O)c2cc(C#N)ccc2O1
[6]
  Max fall in blood pressure: 12%
[5]
  Max fall in blood pressure: 47%

## CC1(C)C=C(N2CCCC2=O)c2cc(Cl)ccc2N1
[3]
  Max fall in blood pressure: 13%

## CN1CCC(C2c3cc(C#N)ccc3OC(C)(C)C2O)C1=O (centres undefined)
[7]
  Max fall in blood pressure: 10%
[4]
  Max fall in blood pressure: 21%

## CC1(C)Nc2ccc(Cl)cc2C(N2CCCC2=O)C1O (centres undefined)
[3]
  Max fall in blood pressure: 8%

— ChEMBL document CHEMBL1125794, “Synthesis and antihypertensive activity of pyran oxygen and amide nitrogen replacement analogues of the potassium channel activator cromakalim” (1991)
